{"source": "ChEMBL document CHEMBL1687715", "about": "“Therapeutic activity of an anti-idiotypic antibody-derived killer peptide against influenza A virus experimental infection” (Antimicrob Agents Chemother, 2008)", "key": {"Influenza A virus [1]": {"tested_on": "Influenza A virus", "experiment": "Antiviral activity against Influenza A virus/parrot/Ulster/73(H7N1) infected in LLC-MK2 cells assessed as of reduction in optical density values at 4 ug/ml using human RBCs by hemadsorption assay", "type": "functional, organism-based", "conditions": "A/parrot/Ulster/73(H7N1), Erythrocyte"}, "Influenza A virus [2]": {"tested_on": "Influenza A virus", "experiment": "Antiviral activity against Influenza A virus/parrot/Ulster/73(H7N1) infected in MDCK cells assessed as of reduction in optical density values at 4 ug/ml using human RBCs by hemadsorption assay", "type": "functional, organism-based", "conditions": "A/parrot/Ulster/73(H7N1), Erythrocyte"}, "LLC-MK2 [3]": {"tested_on": "LLC-MK2", "experiment": "Cytotoxicity against monkey LLC-MK2 cells assessed as effect on cell viability at 4 ug/ml", "type": "cell-based, Macaca mulatta", "conditions": "rhesus monkey", "summary_of_the_method": "(§1)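 Uninfected confluent monolayers were exposed to 4 μg/ml or left untreated. Viability was assessed by dye exclusion and MTT assay. DNA and RNA synthesis were measured by 48 h labelling with 10 μCi/ml [3H]thymidine or [3H]uridine, followed by counting of trichloroacetic acid-insoluble radioactivity.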"}, "LLC-MK2 [4]": {"tested_on": "LLC-MK2", "experiment": "Cytotoxicity against monkey LLC-MK2 cells assessed as effect on DNA synthesis at 4 ug/ml", "type": "cell-based, Macaca mulatta", "conditions": "rhesus monkey", "summary_of_the_method": "as §1"}, "LLC-MK2 [5]": {"tested_on": "LLC-MK2", "experiment": "Cytotoxicity against monkey LLC-MK2 cells assessed as effect on RNA synthesis at 4 ug/ml", "type": "cell-based, Macaca mulatta", "conditions": "rhesus monkey", "summary_of_the_method": "as §1"}, "MDCK [6]": {"tested_on": "MDCK", "experiment": "Cytotoxicity against MDCK cells assessed as effect on cell viability at 4 ug/ml", "type": "cell-based, Canis lupus familiaris", "conditions": "dog", "summary_of_the_method": "as §1"}, "MDCK [7]": {"tested_on": "MDCK", "experiment": "Cytotoxicity against MDCK cells assessed as effect on DNA synthesis at 4 ug/ml", "type": "cell-based, Canis lupus familiaris", "conditions": "dog", "summary_of_the_method": "as §1"}, "MDCK [8]": {"tested_on": "MDCK", "experiment": "Cytotoxicity against MDCK cells assessed as effect on RNA synthesis at 4 ug/ml", "type": "cell-based, Canis lupus familiaris", "conditions": "dog", "summary_of_the_method": "as §1"}, "Influenza A virus [9]": {"tested_on": "Influenza A virus", "experiment": "Antiviral activity against Influenza A virus/NWS/1933(H1N1) infected in BALB/c mouse assessed as reduction in mortality rate at 50 ug, ip administered once daily for 10 days and dosed 30 mins post infection relative to untreated control", "type": "functional, organism-based", "conditions": "Influenza A virus (A/NWS/1933(H1N1))", "summary_of_the_method": "(§2)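 BALB/c males, 4 weeks old, about 20 g, 10 per group, randomised. Daily i.p. treatment (50 or 100 μg/mouse, or 2 mg/mouse) in 100 μl 0.9% NaCl, starting 30 min after intranasal challenge and repeated for the next 10 days. Placebo was diluent. Mortality rate ratio versus placebo was derived by proportional hazards regression, with 95% CI.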"}, "Influenza A virus [10]": {"tested_on": "Influenza A virus", "experiment": "Antiviral activity against Influenza A virus/NWS/1933(H1N1) infected in BALB/c mouse assessed as survival rate at 50 ug, ip administered once daily for 10 days and dosed 30 mins post infection", "type": "functional, organism-based", "conditions": "Influenza A virus (A/NWS/1933(H1N1))", "summary_of_the_method": "(§3)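 Male BALB/c mice, 4 weeks old, 10 per group. Given i.p. in 100 μl 0.9% NaCl once daily from 30 min post-challenge through the next 10 days; diluent for placebo. Survival was checked daily for 30 days, and day-30 survivors were counted as cured. Curves were compared by log-rank test. Four experiments were run.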"}, "Mus musculus [11]": {"tested_on": "Mus musculus", "experiment": "Toxicity in Influenza A virus/NWS/1933(H1N1) infected in BALB/c mouse assessed as effect on motor activity at 100 ug, ip administered once daily for 10 days and dosed 30 mins post infection", "type": "organism-based", "conditions": "in vivo"}, "Mus musculus [12]": {"tested_on": "Mus musculus", "experiment": "Toxicity in Influenza A virus/NWS/1933(H1N1) infected in BALB/c mouse assessed as weight loss at 100 ug, ip administered once daily for 10 days and dosed 30 mins post infection", "type": "organism-based", "conditions": "in vivo"}, "Influenza A virus [13]": {"tested_on": "Influenza A virus", "experiment": "microbe, parasite or virus in culture", "type": "functional, organism-based", "conditions": "LLC-MK2, 24 h"}, "Influenza A virus [14]": {"tested_on": "Influenza A virus", "experiment": "microbe, parasite or virus in culture", "type": "functional", "conditions": "LLC-MK2, 2 h"}, "Influenza A virus [15]": {"tested_on": "Influenza A virus", "experiment": "microbe, parasite or virus in culture", "type": "functional", "conditions": "LLC-MK2, 2 h", "remark": "listed apart in the source"}, "Influenza A virus [16]": {"tested_on": "Influenza A virus", "experiment": "microbe, parasite or virus in culture", "type": "functional", "conditions": "LLC-MK2, 6 h"}, "Influenza A virus [17]": {"tested_on": "Influenza A virus", "experiment": "microbe, parasite or virus in culture", "type": "functional", "conditions": "LLC-MK2, 6 h", "remark": "listed apart in the source"}, "Influenza A virus [18]": {"tested_on": "Influenza A virus", "experiment": "microbe, parasite or virus in culture", "type": "functional", "conditions": "LLC-MK2, 6 h", "remark": "listed apart in the source"}, "Influenza A virus [19]": {"tested_on": "Influenza A virus", "experiment": "microbe, parasite or virus in culture", "type": "functional", "conditions": "LLC-MK2, 8 h"}, "Influenza A virus [20]": {"tested_on": "Influenza A virus", "experiment": "microbe, parasite or virus in culture", "type": "functional", "conditions": "LLC-MK2, 8 h", "remark": "listed apart in the source"}, "Influenza A virus [21]": {"tested_on": "Influenza A virus", "experiment": "microbe, parasite or virus in culture", "type": "functional", "conditions": "LLC-MK2, 8 h", "remark": "listed apart in the source"}, "Influenza A virus [22]": {"tested_on": "Influenza A virus", "experiment": "microbe, parasite or virus in culture", "type": "functional", "conditions": "LLC-MK2, 8 h", "remark": "listed apart in the source"}, "Influenza A virus [23]": {"tested_on": "Influenza A virus", "experiment": "microbe, parasite or virus in culture", "type": "functional", "conditions": "LLC-MK2, 4 h"}, "Influenza A virus [24]": {"tested_on": "Influenza A virus", "experiment": "microbe, parasite or virus in culture", "type": "functional", "conditions": "LLC-MK2, 6 h", "remark": "listed apart in the source"}, "Influenza A virus [25]": {"tested_on": "Influenza A virus", "experiment": "microbe, parasite or virus in culture", "type": "functional", "conditions": "LLC-MK2, 4 h", "remark": "listed apart in the source"}, "Influenza A virus [26]": {"tested_on": "Influenza A virus", "experiment": "microbe, parasite or virus in culture", "type": "functional", "conditions": "LLC-MK2, 6 h", "remark": "listed apart in the source"}, "Influenza A virus [27]": {"tested_on": "Influenza A virus", "experiment": "Antiviral activity against Influenza A virus/NWS/1933(H1N1) infected in BALB/c mouse assessed as survival rate at 100 ug, ip administered once daily for 10 days and dosed 30 mins post infection", "type": "functional, Influenza A virus (A/NWS/1933(H1N1))", "summary_of_the_method": "as §3"}, "Influenza A virus [28]": {"tested_on": "Influenza A virus", "experiment": "Antiviral activity against Influenza A virus/NWS/1933(H1N1) infected in BALB/c mouse assessed as reduction in mortality rate at 100 ug, ip administered once daily for 10 days and dosed 30 mins post infection relative to untreated control", "type": "functional, Influenza A virus (A/NWS/1933(H1N1))", "summary_of_the_method": "as §2"}, "Influenza A virus [29]": {"tested_on": "Influenza A virus", "experiment": "Antiviral activity against Influenza A virus/NWS/1933(H1N1) infected in BALB/c mouse assessed reduction in viral load in lung at 100 ug, ip measured after 6 days postinfection relative to untreated control", "type": "functional, Influenza A virus (A/NWS/1933(H1N1))", "summary_of_the_method": "(§4)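 Groups of 5 infected BALB/c mice, dosed i.p. daily, were killed on day 6 p.i. Each lung was weighed and homogenised in RPMI 1640. Titre was by TCID50 on MDCK monolayers: 10-fold dilutions, eight wells each, 3 days, cytopathic effect scored. Expressed per gram of lung; five homogenates per group, mean ± SD.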"}, "Influenza A virus [30]": {"tested_on": "Influenza A virus", "experiment": "Antiviral activity against Influenza A virus/NWS/1933(H1N1) infected in BALB/c mouse assessed reduction in viral load in lung at 50 ug, ip measured after 6 days postinfection relative to untreated control", "type": "functional, organism-based", "conditions": "Influenza A virus (A/NWS/1933(H1N1))", "summary_of_the_method": "as §4"}, "Mus musculus [31]": {"tested_on": "Mus musculus", "experiment": "Toxicity in Influenza A virus/NWS/1933(H1N1) infected BALB/c mouse assessed as incidence of mouse death at 100 ug, ip administered once daily for 10 days and dosed 30 mins post infection", "type": "organism-based", "conditions": "in vivo"}, "Influenza A virus [32]": {"tested_on": "Influenza A virus", "experiment": "Antiviral activity against Influenza A virus/NWS/1933(H1N1) infected in BALB/c mouse assessed as survival rate at 2 mg, ip administered once daily for 10 days and dosed 30 mins post infection", "type": "functional, Influenza A virus (A/NWS/1933(H1N1))", "summary_of_the_method": "as §3"}, "Influenza A virus [33]": {"tested_on": "Influenza A virus", "experiment": "Antiviral activity against Influenza A virus/NWS/1933(H1N1) infected in BALB/c mouse assessed as reduction in mortality rate at 2 mg, ip administered once daily for 10 days and dosed 30 mins post infection relative to untreated control", "type": "functional, Influenza A virus (A/NWS/1933(H1N1))", "summary_of_the_method": "as §2"}}, "note": "Activity calls are given as the source filed them. The rule behind the calls is not given here.", "data": [{"compound": "H-AKVTMTCSAS-OH", "values": [{"measurement": "inhibition", "setting": "Influenza A virus [1]", "value": "Active"}, {"measurement": "inhibition", "setting": "Influenza A virus [2]", "value": "Active"}, {"measurement": "Activity", "setting": "LLC-MK2 [3]", "value": "Non-toxic"}, {"measurement": "Activity", "setting": "LLC-MK2 [4]", "value": "Non-toxic"}, {"measurement": "Activity", "setting": "LLC-MK2 [5]", "value": "Non-toxic"}, {"measurement": "Activity", "setting": "MDCK [6]", "value": "Non-toxic"}, {"measurement": "Activity", "setting": "MDCK [7]", "value": "Non-toxic"}, {"measurement": "Activity", "setting": "MDCK [8]", "value": "Non-toxic"}, {"measurement": "Activity", "setting": "Influenza A virus [9]", "value": "inactive"}, {"measurement": "Activity", "setting": "Influenza A virus [10]", "value": "inactive"}, {"measurement": "Activity", "setting": "Mus musculus [11]", "value": "Non-toxic"}, {"measurement": "Activity", "setting": "Mus musculus [12]", "value": "Non-toxic"}, {"measurement": "EC50", "setting": "Influenza A virus [13]", "value": 2690, "unit": "nM"}, {"measurement": "inhibition at 4 µg/mL", "setting": "Influenza A virus [14]", "value": 59.1, "unit": "%"}, {"measurement": "inhibition at 4 µg/mL", "setting": "Influenza A virus [15]", "value": 96.3, "unit": "%"}, {"measurement": "inhibition at 4 µg/mL", "setting": "Influenza A virus [16]", "value": 88.9, "unit": "%"}, {"measurement": "inhibition at 4 µg/mL", "setting": "Influenza A virus [17]", "value": 76.9, "unit": "%"}, {"measurement": "inhibition at 4 µg/mL", "setting": "Influenza A virus [18]", "value": 86.1, "unit": "%"}, {"measurement": "inhibition at 4 µg/mL", "setting": "Influenza A virus [19]", "value": 71.2, "unit": "%"}, {"measurement": "inhibition at 4 µg/mL", "setting": "Influenza A virus [20]", "value": 46.5, "unit": "%"}, {"measurement": "inhibition at 4 µg/mL", "setting": "Influenza A virus [21]", "value": 93.6, "unit": "%"}, {"measurement": "inhibition at 4 µg/mL", "setting": "Influenza A virus [22]", "value": 26.8, "unit": "%"}, {"measurement": "inhibition at 4 µg/mL", "setting": "Influenza A virus [23]", "value": 62.4, "unit": "%"}, {"measurement": "inhibition at 4 µg/mL", "setting": "Influenza A virus [24]", "value": 65.2, "unit": "%"}, {"measurement": "inhibition at 4 µg/mL", "setting": "Influenza A virus [25]", "value": 45.1, "unit": "%"}, {"measurement": "inhibition at 4 µg/mL", "setting": "Influenza A virus [26]", "value": 49.7, "unit": "%"}, {"measurement": "Survival", "setting": "Influenza A virus [27]", "value": 50, "unit": "%"}, {"measurement": "inhibition (INH)", "setting": "Influenza A virus [28]", "value": 72, "unit": "%"}, {"measurement": "fold change (FC)", "setting": "Influenza A virus [29]", "value": 2}, {"measurement": "Activity", "setting": "Influenza A virus [30]", "value": "Active"}, {"measurement": "Activity", "setting": "Mus musculus [31]", "value": "Non-toxic"}]}, {"compound": "NC12CC3CC(CC(C3)C1)C2", "note": "[AMANTADINE]", "values": [{"measurement": "Survival", "setting": "Influenza A virus [32]", "value": 50, "unit": "%"}, {"measurement": "inhibition (INH)", "setting": "Influenza A virus [33]", "value": 77, "unit": "%"}]}]}
